Apaf-1 act = activators of human Apaf-1 apoptosome, primary screen, biochemical, DEVD-Rh110 fluorescence, uHTS; Apaf-1 apoptosome caspase-3 activation; active compounds read low; 330,000 tested, 0.31% active; AID 489031, 2010; activity change, negative = activation, % at 20 µM; Apoptotic protease-activating factor 1 (Homo sapiens), O14727;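 active = activity change at or below -40% at 20 µM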
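system = biochemical Apaf-1 apoptosome reconstitution | buffer or medium = 20 mM HEPES pH 7.5 with CHAPS, BSA | also added = dATP and cytochrome c as apoptosome triggers, (Z-DEVD)2-Rh110 substrate | incubation = 30 min compound preincubation and 50 min reaction, both room temperature | measured by = fluorescence, 540 nm emission, 480 nm excitation | read-out basis = Caspase-3 cleavage activity downstream of Apaf-1 activation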
Rh110 interf act = Rh110 fluorescence interference by putative Apaf-1 activators, confirmation, artefact control for Apaf-1 activator project, biochemical, 20 µM. shares compounds with Apaf-1 act. quenched caspase reaction, Ex480/Em540. fluorescence interference (activity change), % at 20 µM, hits read low. 980 tested, under 10 active. AID 504616, 2011;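 active = mean activity change at or below -40% when tested at 20 µM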
Apaf-1 act conf = Apaf-1 activators, single-dose retest, confirmation, biochemical, fluorescence, DEVD-Rh110, 20 µM; AID 504617, 2011; 980 tested, 5% active; activity change, negative = activation, % at 20 µM; shares compounds with Apaf-1 act; reconstituted apoptosome caspase-3 activity; active compounds read low;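 active = mean activity change at or below -40%, meaning activation of 40% or more, at 20 µM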
An asterisk follows results filed as active. Not all results are given here.

SMILES	Apaf-1 act	others
COCCCn1c(N)c(C(=O)NCc2ccco2)c2nc3ccccc3nc21	95
Ic1ccccc1CN[C@@H]1C2CCN(CC2)[C@@H]1C(c1ccccc1)c1ccccc1	50
CCC(C)NC(=O)c1c(N)n(CCCOC)c2nc3ccccc3nc12 (centres undefined)	91
Nc1c(C(=O)OCc2ccccc2)c2nc3ccccc3nc2n1Cc1cccs1	86
Cc1ccc(-c2ccc(=O)n(CCC(=O)N3CCC4(CC3)OCCO4)n2)cc1	-49*	Rh110 interf act=2;Apaf-1 act conf=11
c1ccc(CCCN2CCN(CCOC(c3ccccc3)c3ccccc3)CC2)cc1	51
C=CCN1C(=O)NC(=O)C(Cc2ccc(OC)c(OC)c2)C1=O (centres undefined)	-549*	Rh110 interf act=6;Apaf-1 act conf=15
Nc1c(C(=O)NCCN2CCOCC2)c2nc3ccccc3nc2n1Cc1ccccc1	82
CC(Cc1ccccc1)NC(=O)NC(C)Cc1ccccc1 (centres undefined)	-182*	Rh110 interf act=-8;Apaf-1 act conf=5
CN(C)[C@@H]1C(=O)C(C(N)=O)=C(O)[C@@]2(O)C(=O)C3=C(O)c4c(O)cccc4[C@@](C)(O)C3[C@H](O)C12 (some centres undefined)	-2
COCCCn1c(N)c(C(=O)OC(C)COC)c2nc3ccccc3nc21 (centres undefined)	74
O=C(c1ccc2c(c1)ncn2-c1ccc(F)cc1F)N1CCC2(CC1)OCCO2	-76*	Rh110 interf act=8;Apaf-1 act conf=5
CC(C)CCNC(=O)c1c(N)n(CC2CCCO2)c2nc3ccccc3nc12 (centres undefined)	91
CCCN1CCc2cc(O)cc3c2[C@H]1Cc1ccc(O)c(O)c1-3	45
O=[N+]([O-])c1ccc(NCCCN2CCOCC2)c2ncccc12	40
COC(=O)C1=C(c2cccc(OCc3ccccc3)c2)C[C@@H]2CC[C@H]1N2C(=O)NC1CCN(Cc2ccccc2)CC1	48
CN[C@H]1C[C@H]2O[C@@](C)([C@H]1OC)n1c3ccccc3c3c4c(c5c6ccccc6n2c5c31)C(=O)NC4	51
NS(=O)(=O)c1ccc(N=Nc2c(O)[nH]c(=S)[nH]c2=O)cc1	-138*	Rh110 interf act=4;Apaf-1 act conf=4
O=[N+]([O-])c1ccc(N2CCCNCC2)c2ncccc12	45
O=[N+]([O-])c1ccc(NCc2ccc(Cl)cc2)c2ccncc12	79
N#Cc1ccc(/C=C/C(=O)O)cc1	-499*	Rh110 interf act=9;Apaf-1 act conf=9
COCCCn1c(N)c(C(=O)Nc2sc3c(c2C(=O)OC)CCCC3)c2nc3ccccc3nc21	90
CN1CCc2cc3c(c4c2C1Cc1ccccc1-4)OCO3 (centres undefined)	91
COC(=O)C1=C(c2ccc(F)cc2OCc2ccccc2)C[C@@H]2CC[C@H]1N2C(=O)NC1CCN(Cc2ccccc2)CC1	53
Cn1ncnc2c(=O)n(C)c(=O)nc1-2	99
SMILES	Apaf-1 act	others
Cc1c2ccncc2c(C)c2c1[nH]c1ccccc12	67
C[n+]1c(-c2ccccc2)c2cc(N)ccc2c2ccc(N)cc21	98
COc1cc2c(cc1O)[C@@H]1Cc3ccc(OC)c(O)c3CN1CC2	93
N=c1n(CCO)c2ccccc2n1Cc1ccccc1	-113*	Rh110 interf act=8;Apaf-1 act conf=11
CCC(C)NC(=O)c1c(N)n(CC2CCCO2)c2nc3ccccc3nc12 (centres undefined)	94
CCCCOP(=O)(CN1CCOCC1)OCCCC	-278*	Rh110 interf act=2;Apaf-1 act conf=7
COCCCn1c(N)c(C(=O)Nc2ccccc2)c2nc3ccccc3nc21	51
Cc1[nH]n(-c2ccccc2)c(=O)c1C(c1ccc([N+](=O)[O-])cc1)c1c(C)[nH]n(-c2ccccc2)c1=O	79
O=S1(=O)N(CCN2CC=C(c3c[nH]c4cc(F)ccc34)CC2)c2cccc3c2N1CCC3	51
CCCCn1c(NC(=O)c2ccc(Br)o2)c(C(=O)OCC)c2nc3ccccc3nc21	79
CC(NC(C)(C)C)C(=O)c1cccc(Cl)c1 (centres undefined)	-8
CCCCCCCCCCCCCCCC[N+](C)(C)C	85
CCC(C)NC(=O)c1c(N)n(Cc2ccc3c(c2)OCO3)c2nc3ccccc3nc12 (centres undefined)	96
O=C1N(CN2CCOCC2)c2ccccc2C1(O)c1c[nH]c2ccccc12 (centres undefined)	-80*	Rh110 interf act=9;Apaf-1 act conf=9
COc1ccc2c(c1)NP(=S)(Oc1ccccc1)N2 (centres undefined)	50
COCCNC(=O)c1c(NC(=O)c2ccco2)n(Cc2ccccc2)c2nc3ccccc3nc12	53
CC(C)CC(N(C)C)C1(c2ccc(Cl)cc2)CCC1 (centres undefined)	5
COc1cc2c3c(c1OC)Oc1ccc(cc1)C[C@H]1c4c(cc(OC)c(OC)c4Oc4ccc(cc4)C[C@@H]3N(C)CC2)CCN1C	45
NCCc1ccc(OCc2ccccc2)c(OCc2ccccc2)c1	46
COC(=O)C1=C(c2ccc(Cl)c(C(F)(F)F)c2)C[C@@H]2CC[C@H]1N2C(=O)NCCOc1ccc(OC)cc1	40

Screening data: PubChem BioAssay, Sanford-Burnham Center for Chemical Genomics
